According to ChEMBL document CHEMBL4261634, “Design and optimization of 2,3-dihydrobenzo[b][1,4]dioxine propanoic acids as novel GPR40 agonists with improved pharmacokinetic and safety profiles” (Bioorg Med Chem, 2018):
Active and inactive are the calls of the source. The rule behind the calls is not given here.

Columns and labels:
[1] = molecular target: T1, Free fatty acid receptor 1 (Homo sapiens, UniProt O14842); assay: Agonist activity at human GPR40 expressed in human HEK293 cells assessed as increase in intracellular calcium flux after 10 mins by fluorescence assay; format: functional, cell-based
Summary of the method: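 Human GPR40 activity read by calcium mobilization to give EC50. Mean ± SD, n = 3.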

[2] = molecular target: T1, Free fatty acid receptor 1; assay: Agonist activity at human GPR40 expressed in human HEK293 cells assessed as increase in intracellular calcium flux after 10 mins by fluorescence assay relative to linoleic acid; format: functional, cell-based
Summary of the method: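 Human GPR40 activity read by calcium mobilization to give EC50. Emax expressed relative to linoleic acid as 100%. Mean ± SD, n = 3.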

[3] = AUC (0 to t) in Sprague-Dawley rat at 10 mg/kg, po by LC-ESI-MS analysis; format: ADME, organism-based; conditions: in vivo
Summary of the method: (§1)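 SD rats dosed orally (3 or 10 mg/kg) or by intravenous injection (1 mg/kg). Plasma PK parameters derived per route: Cmax, AUC0-t, Tmax, t1/2 and F after oral dosing; CL, AUC0-t, MRT, t1/2 and Vdss after iv dosing. Mean ± SD from three independent experiments (n = 3).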

Rattus norvegicus [4] = assay: Antidiabetic activity in Sprague-Dawley rat assessed as reduction in blood glucose excursion at 10 mg/kg, po administered 60 mins prior to glucose challenge by OGTT; format: functional, organism-based
Summary of the method: (§2)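 OGTT in SD rats: compound given orally 60 min before a 3.0 g/kg glucose challenge. Blood glucose followed over time, and AUC0-60min or AUC0-120min calculated versus vehicle group. Mean ± SD, n = 8.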

[5] = molecular target: T2, Solute carrier organic anion transporter family member 1B1 (Homo sapiens, UniProt Q9Y6L6); assay: Inhibition of human […]
T2 sequence (Q9Y6L6 whole entry): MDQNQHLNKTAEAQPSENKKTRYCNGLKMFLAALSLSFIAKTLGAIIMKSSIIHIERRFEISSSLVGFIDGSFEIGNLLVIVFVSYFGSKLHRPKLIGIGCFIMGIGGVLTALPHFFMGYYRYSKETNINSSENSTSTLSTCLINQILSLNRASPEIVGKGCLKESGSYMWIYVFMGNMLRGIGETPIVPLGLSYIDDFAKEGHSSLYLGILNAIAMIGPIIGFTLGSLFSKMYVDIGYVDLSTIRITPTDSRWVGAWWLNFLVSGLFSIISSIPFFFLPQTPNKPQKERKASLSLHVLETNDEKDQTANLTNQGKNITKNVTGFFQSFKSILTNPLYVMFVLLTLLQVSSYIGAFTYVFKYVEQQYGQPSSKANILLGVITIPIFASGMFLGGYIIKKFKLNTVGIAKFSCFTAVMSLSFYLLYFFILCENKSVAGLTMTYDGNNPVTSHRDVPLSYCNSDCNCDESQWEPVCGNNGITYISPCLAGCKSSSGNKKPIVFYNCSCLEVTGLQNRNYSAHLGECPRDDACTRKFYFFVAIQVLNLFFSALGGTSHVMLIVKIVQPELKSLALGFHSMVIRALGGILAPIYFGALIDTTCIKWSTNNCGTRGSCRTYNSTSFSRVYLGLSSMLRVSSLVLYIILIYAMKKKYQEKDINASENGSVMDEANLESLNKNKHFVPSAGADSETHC

[6] = Tmax in Sprague-Dawley rat at 10 mg/kg, po by LC-ESI-MS analysis; format: ADME, organism-based; conditions: in vivo; summary of the method: as §1
[7] = Elimination half life in Sprague-Dawley rat at 10 mg/kg, po by LC-ESI-MS analysis; format: ADME, organism-based; conditions: in vivo, read-out: beta t1/2 (converted); summary of the method: as §1
[8] = Cmax in Sprague-Dawley rat at 10 mg/kg, po by LC-ESI-MS analysis; format: ADME, organism-based; set-up: dose 10 mg/kg, route oral; conditions: in vivo; summary of the method: as §1
Hepatocyte = assay: Toxicity in sandwich-cultured Sprague-Dawley rat hepatocytes assessed as inhibition of hepatobiliary transport by measuring biliary excretion index at 20 to 40 uM after 15 mins in presence of d8-TCA by LC-MS/MS analysis; format: cell-based; conditions: 0.25 h
Summary of the method: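 Sandwich-cultured rat hepatocytes incubated with compound and d8-TCA in standard (Ca2+-containing) or Ca2+-free buffer. Cellular d8-TCA measured, and the biliary excretion index calculated as the fraction of accumulated bile acid excreted into bile. Mean of three independent experiments.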

Rattus norvegicus [9] = assay: Antidiabetic activity in Sprague-Dawley rat assessed as reduction in blood glucose AUC (0 to 60 mins) at 10 mg/kg, po administered 60 mins prior to glucose challenge by OGTT; format: functional, organism-based; summary of the method: as §2
[10] = molecular target: T3, Solute carrier organic anion transporter family member 1B3 (Homo sapiens, UniProt Q9NPD5); assay: Inhibition of human OATP1B3; format: ADME
T3 sequence (Q9NPD5 whole entry): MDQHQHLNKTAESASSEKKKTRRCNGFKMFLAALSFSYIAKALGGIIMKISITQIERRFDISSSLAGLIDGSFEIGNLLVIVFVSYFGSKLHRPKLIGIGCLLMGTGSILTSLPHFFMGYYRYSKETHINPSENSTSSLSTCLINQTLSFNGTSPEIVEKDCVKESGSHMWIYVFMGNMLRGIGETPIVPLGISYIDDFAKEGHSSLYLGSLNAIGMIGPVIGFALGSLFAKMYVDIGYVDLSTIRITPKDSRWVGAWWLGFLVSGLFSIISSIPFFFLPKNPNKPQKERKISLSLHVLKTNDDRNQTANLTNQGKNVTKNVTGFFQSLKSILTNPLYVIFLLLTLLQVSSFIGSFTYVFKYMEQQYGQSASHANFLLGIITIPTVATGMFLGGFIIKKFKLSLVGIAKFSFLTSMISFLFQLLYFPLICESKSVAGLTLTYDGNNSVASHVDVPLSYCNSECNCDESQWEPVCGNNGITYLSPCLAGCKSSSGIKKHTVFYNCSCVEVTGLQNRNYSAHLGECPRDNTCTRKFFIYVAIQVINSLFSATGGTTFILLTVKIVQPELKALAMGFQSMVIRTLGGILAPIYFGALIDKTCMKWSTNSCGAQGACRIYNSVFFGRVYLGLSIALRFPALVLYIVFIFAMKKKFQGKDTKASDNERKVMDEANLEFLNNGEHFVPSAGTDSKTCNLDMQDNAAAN

Rattus norvegicus [11] = assay: Antidiabetic activity in Sprague-Dawley rat assessed as reduction in blood glucose AUC (0 to 120 mins) at 10 mg/kg, po administered 60 mins prior to glucose challenge by OGTT; format: functional, organism-based; summary of the method: as §2
[12] = molecular target: ATP-binding cassette sub-family C member 2 (Homo sapiens, UniProt Q92887); assay: Inhibition of human MRP2
ATP-binding cassette sub-family C member 2, sequence (Q92887 whole entry): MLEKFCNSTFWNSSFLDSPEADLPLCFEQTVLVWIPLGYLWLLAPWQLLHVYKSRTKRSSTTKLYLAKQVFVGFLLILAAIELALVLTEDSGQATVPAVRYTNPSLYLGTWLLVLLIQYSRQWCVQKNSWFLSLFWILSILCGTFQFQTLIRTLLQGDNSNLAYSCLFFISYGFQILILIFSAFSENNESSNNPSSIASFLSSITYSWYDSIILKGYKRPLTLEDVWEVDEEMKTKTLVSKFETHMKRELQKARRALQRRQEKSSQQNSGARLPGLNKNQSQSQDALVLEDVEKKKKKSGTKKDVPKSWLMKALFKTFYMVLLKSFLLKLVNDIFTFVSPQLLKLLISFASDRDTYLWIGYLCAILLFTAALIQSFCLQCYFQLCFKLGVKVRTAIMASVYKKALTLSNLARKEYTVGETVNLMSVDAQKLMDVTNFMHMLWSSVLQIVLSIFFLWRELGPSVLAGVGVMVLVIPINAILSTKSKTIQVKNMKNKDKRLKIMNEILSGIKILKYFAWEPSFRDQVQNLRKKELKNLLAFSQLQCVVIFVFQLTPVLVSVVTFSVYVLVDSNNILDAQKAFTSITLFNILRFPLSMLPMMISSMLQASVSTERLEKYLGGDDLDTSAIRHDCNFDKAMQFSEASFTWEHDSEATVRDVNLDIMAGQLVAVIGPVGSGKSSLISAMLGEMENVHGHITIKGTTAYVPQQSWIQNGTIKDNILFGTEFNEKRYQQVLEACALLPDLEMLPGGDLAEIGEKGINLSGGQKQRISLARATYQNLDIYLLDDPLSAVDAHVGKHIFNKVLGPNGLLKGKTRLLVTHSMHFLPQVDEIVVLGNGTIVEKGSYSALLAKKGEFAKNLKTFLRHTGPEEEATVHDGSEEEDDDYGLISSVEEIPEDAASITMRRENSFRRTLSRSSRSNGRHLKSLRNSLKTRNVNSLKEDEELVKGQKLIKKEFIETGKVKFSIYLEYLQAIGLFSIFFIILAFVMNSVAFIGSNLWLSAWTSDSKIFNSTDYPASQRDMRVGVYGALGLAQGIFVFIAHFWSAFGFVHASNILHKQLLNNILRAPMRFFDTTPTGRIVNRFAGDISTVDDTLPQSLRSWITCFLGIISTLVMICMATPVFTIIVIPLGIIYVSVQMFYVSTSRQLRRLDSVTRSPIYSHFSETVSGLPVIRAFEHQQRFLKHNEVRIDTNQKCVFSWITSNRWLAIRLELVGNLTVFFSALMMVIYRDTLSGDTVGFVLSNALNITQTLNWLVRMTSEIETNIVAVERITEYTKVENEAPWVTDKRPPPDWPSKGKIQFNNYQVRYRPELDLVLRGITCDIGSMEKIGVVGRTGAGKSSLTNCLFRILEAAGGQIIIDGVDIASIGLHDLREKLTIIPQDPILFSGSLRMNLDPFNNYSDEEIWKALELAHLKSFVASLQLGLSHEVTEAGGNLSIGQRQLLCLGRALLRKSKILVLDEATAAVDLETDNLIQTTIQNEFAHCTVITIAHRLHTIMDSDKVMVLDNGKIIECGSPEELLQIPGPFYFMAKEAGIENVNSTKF

T1 sequence (O14842 whole entry): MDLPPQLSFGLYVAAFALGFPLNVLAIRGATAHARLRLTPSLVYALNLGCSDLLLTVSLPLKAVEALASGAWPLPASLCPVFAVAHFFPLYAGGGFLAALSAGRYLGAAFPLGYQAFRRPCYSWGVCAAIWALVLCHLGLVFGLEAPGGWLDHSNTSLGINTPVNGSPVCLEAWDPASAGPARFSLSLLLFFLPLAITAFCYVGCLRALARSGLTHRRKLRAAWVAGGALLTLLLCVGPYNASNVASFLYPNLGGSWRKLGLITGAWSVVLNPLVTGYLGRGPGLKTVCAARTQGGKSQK

| Compound | EC50 [1] [nM] | Emax [2] [%] | other results |
| --- | --- | --- | --- |
| O=C(O)CCc1ccc(OCC2COc3cc(Br)ccc3O2)cc1F (stereo not drawn) | 980 | 67 |  |
| CC#C[C@@H](CC(=O)O)c1ccc(OC[C@H]2COc3cc(Cl)ccc3O2)cc1 | 110 | 80 |  |
| COCCOc1ccc2c(c1)OC(COc1ccc(CCC(=O)O)c(F)c1)CC2 (stereo not drawn) | 2370 | 36 |  |
| O=C(O)CC1(c2ccc(OCC3COc4ccc(Cl)cc4O3)cc2)COC1 (stereo not drawn) | 8060 | 66 |  |
| O=C(O)CCc1ccc(OCC2COc3ccc(Cl)cc3O2)cc1F (stereo not drawn) | 830 | 50 |  |
| Cc1cc(OCCCS(C)(=O)=O)cc(C)c1-c1cccc(COc2ccc3c(c2)OC[C@H]3CC(=O)O)c1 |  |  | AUC(0-t) [3]: 137 µg·h/mL; Activity (Rattus norvegicus [4]): Active; IC50 [5]: 2280 nM; Tmax [6]: 3.5 h; half-life [7]: 3.94 h; Cmax [8]: 19400 ng/mL; Activity (Hepatocyte): Toxic; Activity (Rattus norvegicus [9]): Active; IC50 [10]: 11200 nM; Activity (Rattus norvegicus [11]): Active; IC50 [12]: 2410 nM |
| CC#C[C@@H](CC(=O)O)c1ccc(OC[C@H]2COc3c(Cl)cccc3O2)cc1 | 170 | 81 |  |
| Cn1cncc1C(CC(=O)O)c1ccc(OCC2COc3ccc(Cl)cc3O2)cc1 (stereo not drawn) | 3060 | 62 |  |
| COc1ccc2c(c1)OC(COc1ccc(CCC(=O)O)c(F)c1)CC2 (stereo not drawn) | 2110 | 58 |  |
| CC#C[C@@H](CC(=O)O)c1ccc(OC[C@H]2COc3ccc(C(=O)N(C)C)cc3O2)cc1 | > 30000 | 32 |  |
| CC#C[C@@H](CC(=O)O)c1ccc(OC[C@H]2COc3ccc(F)cc3O2)cc1 | 210 | 86 |  |
| CC#C[C@@H](CC(=O)O)c1ccc(OC[C@H]2COc3ccc(CO)cc3O2)cc1 | > 30000 | 42 |  |
| CC#C[C@@H](CC(=O)O)c1ccc(OC[C@H]2COc3cc(F)c(Cl)cc3O2)cc1 | 210 | 46 |  |
| O=C(O)CC(c1ccncc1)c1ccc(OCC2COc3ccc(Cl)cc3O2)cc1 (stereo not drawn) | 1170 | 62 |  |
| CC#CC(CC(=O)O)c1ccc(OCC2COc3ccc(Cl)cc3O2)cc1 (stereo not drawn) | 100 | 104 |  |
| CCCCC/C=C\C/C=C\CCCCCCCC(=O)O [LINOLEIC ACID] | 4800 |  |  |
| CC#C[C@@H](CC(=O)O)c1ccc(OC[C@H]2COc3ccc(C(C)=O)cc3O2)cc1 | > 30000 | 51 |  |
| CC#C[C@@H](CC(=O)O)c1ccc(OC[C@H]2COc3cccc(Cl)c3O2)cc1 | 520 | 95 |  |
| O=C(O)CC(c1ccc(F)cc1)c1ccc(OCC2COc3ccc(Cl)cc3O2)cc1 (stereo not drawn) | 4310 | 83 |  |
| CC#C[C@@H](CC(=O)O)c1ccc(OC[C@@H]2COc3ccc(Cl)cc3O2)cc1 | 260 | 65 |  |
